According to ChEMBL document CHEMBL1141202, “Novel CCR1 antagonists with oral activity in the mouse collagen induced arthritis” (Bioorg Med Chem Lett, 2005):

How the values were obtained:
[1] = target: T1, C-C chemokine receptor type 1 (Homo sapiens, UniProt P32246); test: Antagonistic activity at human CCR1 by inhibition of MIP-1alpha induced calcium mobilization in THP1 cells; assay type: functional, cell-based, THP-1
T1 sequence (P32246 whole entry): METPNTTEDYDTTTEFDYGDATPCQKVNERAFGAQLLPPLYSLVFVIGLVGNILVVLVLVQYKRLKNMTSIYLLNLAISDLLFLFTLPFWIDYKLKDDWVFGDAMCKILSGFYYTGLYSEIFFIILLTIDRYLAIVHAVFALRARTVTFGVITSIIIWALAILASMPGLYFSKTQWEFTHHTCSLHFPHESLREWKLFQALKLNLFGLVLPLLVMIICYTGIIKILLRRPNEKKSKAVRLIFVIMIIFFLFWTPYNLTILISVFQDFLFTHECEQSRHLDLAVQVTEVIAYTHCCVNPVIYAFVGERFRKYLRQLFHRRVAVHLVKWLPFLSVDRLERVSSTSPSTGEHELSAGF
Outline: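 THP-1 cells with native CCR1 expression; preincubated with antagonist 30 min at RT, then stimulated with 3 nM MIP-1α; calcium response read as fluo-4 fluorescence.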

[2] = Oral bioavailability in rat; assay type: ADME, organism-based; conditions: in vivo
[3] = Half life in rat; assay type: ADME, organism-based; conditions: in vivo
[4] = target: T2, C-C chemokine receptor type 1 (Mus musculus, UniProt P51675); test: Antagonistic activity at mouse CCR1 in CHO-K1 cells; assay type: functional, cell-based
T2 sequence (P51675 whole entry): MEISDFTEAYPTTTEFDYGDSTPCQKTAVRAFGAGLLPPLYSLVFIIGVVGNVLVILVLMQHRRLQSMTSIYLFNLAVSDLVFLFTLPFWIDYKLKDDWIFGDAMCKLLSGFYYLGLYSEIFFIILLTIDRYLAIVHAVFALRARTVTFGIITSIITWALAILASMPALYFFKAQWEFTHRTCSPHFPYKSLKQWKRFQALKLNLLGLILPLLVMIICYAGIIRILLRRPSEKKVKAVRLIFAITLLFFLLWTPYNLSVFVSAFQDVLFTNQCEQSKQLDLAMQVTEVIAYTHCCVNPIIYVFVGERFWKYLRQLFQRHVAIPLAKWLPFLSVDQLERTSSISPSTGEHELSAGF
Outline: (§1)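 CHO-K1 cells stably transfected with human, mouse or rat CCR1; membranes used in a scintillation proximity assay with radiolabelled MIP-1α as ligand.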

[5] = organism: Rattus norvegicus; test: Maximum concentration in rat; assay type: ADME, organism-based; conditions: in vivo
[6] = AUC in rat; assay type: ADME, organism-based; conditions: plasma
[7] = target: T1, C-C chemokine receptor type 1; test: Antagonistic activity at human CCR1 in CHO-K1 cells; assay type: functional, cell-based; outline: as §1
[8] = target: C-C chemokine receptor type 3 (Homo sapiens, UniProt P51677); test: Inhibition of human CCR3
[9] = target: 5-hydroxytryptamine receptor 2B (Homo sapiens, UniProt P41595); test: Inhibition of human 5HT2B receptor
Chain of 5-hydroxytryptamine receptor 2B (P41595 whole entry): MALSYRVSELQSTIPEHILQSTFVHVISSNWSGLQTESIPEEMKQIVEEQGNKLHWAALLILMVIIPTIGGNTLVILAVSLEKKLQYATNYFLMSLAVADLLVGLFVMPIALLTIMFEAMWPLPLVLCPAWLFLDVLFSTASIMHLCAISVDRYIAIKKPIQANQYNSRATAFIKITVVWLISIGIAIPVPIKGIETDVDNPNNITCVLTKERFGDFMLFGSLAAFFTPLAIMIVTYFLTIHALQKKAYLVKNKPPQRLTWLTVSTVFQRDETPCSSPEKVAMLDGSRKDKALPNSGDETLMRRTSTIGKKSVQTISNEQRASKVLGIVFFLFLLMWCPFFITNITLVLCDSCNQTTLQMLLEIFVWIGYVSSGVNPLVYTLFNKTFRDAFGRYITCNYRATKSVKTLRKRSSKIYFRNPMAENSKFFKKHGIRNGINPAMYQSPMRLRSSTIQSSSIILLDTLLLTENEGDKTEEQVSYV

[10] = target: C-C chemokine receptor type 6 (Homo sapiens, UniProt P51684); test: Inhibition of human CCR6
Chain of C-C chemokine receptor type 6 (P51684 whole entry): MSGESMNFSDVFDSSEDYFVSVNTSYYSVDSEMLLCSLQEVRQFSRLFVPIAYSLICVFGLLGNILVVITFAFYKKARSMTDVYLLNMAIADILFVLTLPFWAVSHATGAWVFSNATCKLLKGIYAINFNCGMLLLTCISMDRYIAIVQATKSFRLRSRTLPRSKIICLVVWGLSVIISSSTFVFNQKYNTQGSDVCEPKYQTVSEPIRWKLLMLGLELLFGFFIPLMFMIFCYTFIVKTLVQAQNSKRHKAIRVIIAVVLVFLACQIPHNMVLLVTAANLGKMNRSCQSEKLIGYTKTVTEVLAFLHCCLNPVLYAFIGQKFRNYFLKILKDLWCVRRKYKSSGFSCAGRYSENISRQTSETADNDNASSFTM

[11] = target: Delta-type opioid receptor (Homo sapiens, UniProt P41143); test: Inhibition of human delta opioid receptor
[12] = target: Mu-type opioid receptor (Homo sapiens, UniProt P35372); test: Inhibition of human mu opioid receptor
[13] = target: C-C chemokine receptor type 2 (Homo sapiens, UniProt P41597); test: Inhibition of human CCR2b
[14] = target: 5-hydroxytryptamine receptor 2A (Homo sapiens, UniProt P28223); test: Inhibition of human 5HT2A receptor
Chain of 5-hydroxytryptamine receptor 2A (P28223 whole entry): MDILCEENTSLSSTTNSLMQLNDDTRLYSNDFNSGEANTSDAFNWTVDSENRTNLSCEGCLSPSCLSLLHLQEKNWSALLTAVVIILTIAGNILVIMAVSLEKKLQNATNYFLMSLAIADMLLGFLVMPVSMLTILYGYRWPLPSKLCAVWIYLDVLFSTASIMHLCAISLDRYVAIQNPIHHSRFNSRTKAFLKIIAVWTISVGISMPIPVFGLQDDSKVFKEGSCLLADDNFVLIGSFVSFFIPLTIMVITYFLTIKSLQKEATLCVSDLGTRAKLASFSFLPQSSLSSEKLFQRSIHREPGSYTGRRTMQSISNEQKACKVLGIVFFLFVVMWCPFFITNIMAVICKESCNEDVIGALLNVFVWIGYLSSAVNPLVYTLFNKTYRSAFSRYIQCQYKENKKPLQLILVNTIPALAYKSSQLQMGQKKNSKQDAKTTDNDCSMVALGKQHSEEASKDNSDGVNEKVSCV

[15] = target: Muscarinic acetylcholine receptor M2 (Homo sapiens, UniProt P08172); test: Inhibition of human muscarinic receptor M2
Chain of Muscarinic acetylcholine receptor M2 (P08172 whole entry): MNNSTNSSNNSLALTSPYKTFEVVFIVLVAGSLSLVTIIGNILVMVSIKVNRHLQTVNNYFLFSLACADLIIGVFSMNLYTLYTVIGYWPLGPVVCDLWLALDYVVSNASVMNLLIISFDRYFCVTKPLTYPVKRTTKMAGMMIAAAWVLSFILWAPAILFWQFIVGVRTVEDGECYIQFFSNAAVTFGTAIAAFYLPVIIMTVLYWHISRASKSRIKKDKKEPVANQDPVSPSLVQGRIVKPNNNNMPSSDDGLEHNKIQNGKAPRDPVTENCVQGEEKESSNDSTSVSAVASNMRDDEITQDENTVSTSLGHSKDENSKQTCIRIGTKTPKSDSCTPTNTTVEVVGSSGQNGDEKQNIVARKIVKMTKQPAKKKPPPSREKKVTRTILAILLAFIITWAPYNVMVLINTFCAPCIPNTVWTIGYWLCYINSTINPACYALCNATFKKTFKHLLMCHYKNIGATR

[16] = target: C-C chemokine receptor type 5 (Mus musculus, UniProt P51682); test: Inhibition of mouse CCR5
[17] = target: D(4) dopamine receptor (Homo sapiens, UniProt P21917); test: Inhibition of human dopamine receptor D4.4
Chain of D(4) dopamine receptor (P21917 whole entry): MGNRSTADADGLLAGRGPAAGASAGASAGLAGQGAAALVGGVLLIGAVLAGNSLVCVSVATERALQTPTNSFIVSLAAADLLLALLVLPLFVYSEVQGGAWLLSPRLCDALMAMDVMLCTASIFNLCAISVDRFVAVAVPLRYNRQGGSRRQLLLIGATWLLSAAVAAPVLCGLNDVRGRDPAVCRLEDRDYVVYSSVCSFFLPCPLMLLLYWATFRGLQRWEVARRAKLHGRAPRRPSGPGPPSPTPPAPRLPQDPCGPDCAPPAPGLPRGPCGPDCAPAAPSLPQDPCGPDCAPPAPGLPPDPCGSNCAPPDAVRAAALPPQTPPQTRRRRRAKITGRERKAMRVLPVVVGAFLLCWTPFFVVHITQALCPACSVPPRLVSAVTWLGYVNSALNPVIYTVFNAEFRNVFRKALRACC

[18] = target: Muscarinic acetylcholine receptor M3 (Homo sapiens, UniProt P20309); test: Inhibition of human muscarinic receptor M3
Chain of Muscarinic acetylcholine receptor M3 (P20309 whole entry): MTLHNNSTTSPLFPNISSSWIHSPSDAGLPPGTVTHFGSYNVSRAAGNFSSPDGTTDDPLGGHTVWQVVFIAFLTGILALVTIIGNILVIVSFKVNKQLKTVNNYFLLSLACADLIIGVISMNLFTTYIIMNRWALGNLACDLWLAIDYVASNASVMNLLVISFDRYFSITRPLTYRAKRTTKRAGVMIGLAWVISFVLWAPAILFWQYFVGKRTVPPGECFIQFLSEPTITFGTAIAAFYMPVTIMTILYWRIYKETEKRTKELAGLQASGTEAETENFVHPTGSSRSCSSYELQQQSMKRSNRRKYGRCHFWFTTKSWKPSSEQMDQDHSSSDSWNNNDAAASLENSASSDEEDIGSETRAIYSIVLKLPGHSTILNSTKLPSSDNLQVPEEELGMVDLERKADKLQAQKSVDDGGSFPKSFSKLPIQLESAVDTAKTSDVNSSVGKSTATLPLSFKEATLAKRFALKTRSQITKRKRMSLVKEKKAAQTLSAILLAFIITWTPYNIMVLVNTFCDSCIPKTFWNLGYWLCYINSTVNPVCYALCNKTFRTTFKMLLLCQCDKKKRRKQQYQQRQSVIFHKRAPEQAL

[19] = target: Alpha-2A adrenergic receptor (Homo sapiens, UniProt P08913); test: Inhibition of human adrenergic alpha-2A receptor
[20] = target: Alpha-2B adrenergic receptor (Homo sapiens, UniProt P18089); test: Inhibition of human adrenergic alpha-2B receptor
Chain of Alpha-2B adrenergic receptor (P18089 whole entry): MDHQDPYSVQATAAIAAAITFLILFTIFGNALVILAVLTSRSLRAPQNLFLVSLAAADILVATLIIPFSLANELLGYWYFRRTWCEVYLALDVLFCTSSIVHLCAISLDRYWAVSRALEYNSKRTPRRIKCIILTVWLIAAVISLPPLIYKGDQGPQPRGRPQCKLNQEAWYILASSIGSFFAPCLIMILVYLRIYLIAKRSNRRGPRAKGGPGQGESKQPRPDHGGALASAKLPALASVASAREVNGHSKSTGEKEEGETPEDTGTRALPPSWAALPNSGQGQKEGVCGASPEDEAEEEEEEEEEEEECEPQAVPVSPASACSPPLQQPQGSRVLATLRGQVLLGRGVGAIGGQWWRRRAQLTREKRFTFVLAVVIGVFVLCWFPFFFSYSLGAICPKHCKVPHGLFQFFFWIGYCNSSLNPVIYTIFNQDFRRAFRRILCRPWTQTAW

[21] = target: Muscarinic acetylcholine receptor M5 (Homo sapiens, UniProt P08912); test: Inhibition of human muscarinic receptor M5
[22] = target: 5-hydroxytryptamine receptor 1B (Homo sapiens, UniProt P28222); test: Inhibition of human 5HT1B receptor
[23] = target: Serotonin 3 (5-HT3) receptor; test: Inhibition of human 5HT3 receptor; assay type: protein-complex assay
[24] = target: D(2) dopamine receptor (Homo sapiens, UniProt P14416); test: Inhibition of human dopamine receptor D2
Chain of D(2) dopamine receptor (P14416 whole entry): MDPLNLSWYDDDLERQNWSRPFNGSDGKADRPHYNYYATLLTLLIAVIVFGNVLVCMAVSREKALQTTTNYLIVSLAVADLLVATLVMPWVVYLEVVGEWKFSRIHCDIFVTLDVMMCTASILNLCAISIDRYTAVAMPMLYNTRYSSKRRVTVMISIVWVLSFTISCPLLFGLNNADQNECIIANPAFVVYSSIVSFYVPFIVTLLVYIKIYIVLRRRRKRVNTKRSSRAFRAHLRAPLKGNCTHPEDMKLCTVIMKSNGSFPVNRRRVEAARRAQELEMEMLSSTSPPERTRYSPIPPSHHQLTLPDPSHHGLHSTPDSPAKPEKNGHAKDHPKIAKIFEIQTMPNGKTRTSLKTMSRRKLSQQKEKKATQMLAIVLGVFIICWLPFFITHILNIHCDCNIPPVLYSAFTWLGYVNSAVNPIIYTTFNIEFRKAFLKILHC

[25] = target: Beta-1 adrenergic receptor (Homo sapiens, UniProt P08588); test: Inhibition of human adrenergic beta-1 receptor
[26] = target: D(3) dopamine receptor (Homo sapiens, UniProt P35462); test: Inhibition of human dopamine receptor D3
[27] = target: 5-hydroxytryptamine receptor 2C (Homo sapiens, UniProt P28335); test: Inhibition of human 5HT2C receptor
Chain of 5-hydroxytryptamine receptor 2C (P28335 whole entry): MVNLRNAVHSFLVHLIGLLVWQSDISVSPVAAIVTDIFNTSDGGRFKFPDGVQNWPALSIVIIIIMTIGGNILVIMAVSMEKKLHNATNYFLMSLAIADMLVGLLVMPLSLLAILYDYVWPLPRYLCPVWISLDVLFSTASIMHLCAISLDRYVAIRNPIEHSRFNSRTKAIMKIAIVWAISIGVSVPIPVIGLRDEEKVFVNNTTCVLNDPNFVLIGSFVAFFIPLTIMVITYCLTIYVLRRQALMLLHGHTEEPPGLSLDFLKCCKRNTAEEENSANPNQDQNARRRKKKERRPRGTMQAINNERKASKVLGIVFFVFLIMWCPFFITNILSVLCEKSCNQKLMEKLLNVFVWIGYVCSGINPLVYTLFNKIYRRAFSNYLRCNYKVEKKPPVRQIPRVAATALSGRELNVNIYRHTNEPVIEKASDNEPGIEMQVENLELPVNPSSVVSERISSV

[28] = target: 5-hydroxytryptamine receptor 1A (Homo sapiens, UniProt P08908); test: Inhibition of human 5HT1A receptor
[29] = target: 5-hydroxytryptamine receptor 6 (Homo sapiens, UniProt P50406); test: Inhibition of human 5HT6 receptor
Chain of 5-hydroxytryptamine receptor 6 (P50406 whole entry): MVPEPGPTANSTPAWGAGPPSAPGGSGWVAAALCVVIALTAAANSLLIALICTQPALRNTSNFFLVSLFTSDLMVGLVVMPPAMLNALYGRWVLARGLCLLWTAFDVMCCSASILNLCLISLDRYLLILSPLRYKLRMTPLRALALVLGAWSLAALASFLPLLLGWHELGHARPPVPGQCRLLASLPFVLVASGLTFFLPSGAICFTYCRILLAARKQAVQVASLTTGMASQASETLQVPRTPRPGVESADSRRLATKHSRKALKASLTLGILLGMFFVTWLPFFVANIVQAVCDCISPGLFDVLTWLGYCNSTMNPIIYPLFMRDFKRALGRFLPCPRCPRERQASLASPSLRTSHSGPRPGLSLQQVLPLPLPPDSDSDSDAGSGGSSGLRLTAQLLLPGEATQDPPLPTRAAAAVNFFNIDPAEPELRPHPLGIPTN

[30] = target: D(1A) dopamine receptor (Homo sapiens, UniProt P21728); test: Inhibition of human dopamine receptor D1
[31] = target: Adrenergic receptor alpha-1 (Homo sapiens, UniProt P35348+P25100+P35368); test: Inhibition of human adrenergic alpha-1 receptor; assay type: protein assay
[32] = target: Kappa-type opioid receptor (Homo sapiens, UniProt P41145); test: Inhibition of human kappa opioid receptor
Chain of Kappa-type opioid receptor (P41145 whole entry): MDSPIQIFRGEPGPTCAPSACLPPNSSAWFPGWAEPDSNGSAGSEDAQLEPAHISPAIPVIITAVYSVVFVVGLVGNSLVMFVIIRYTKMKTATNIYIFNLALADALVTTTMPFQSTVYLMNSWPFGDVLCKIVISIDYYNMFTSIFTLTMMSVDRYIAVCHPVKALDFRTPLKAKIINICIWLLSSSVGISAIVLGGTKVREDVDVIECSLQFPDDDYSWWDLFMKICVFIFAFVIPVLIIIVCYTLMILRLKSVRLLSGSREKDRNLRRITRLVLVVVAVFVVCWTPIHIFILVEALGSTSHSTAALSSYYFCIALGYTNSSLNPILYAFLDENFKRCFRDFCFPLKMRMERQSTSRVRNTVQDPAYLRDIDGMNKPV

[33] = target: Muscarinic acetylcholine receptor M4 (Homo sapiens, UniProt P08173); test: Inhibition of human muscarinic receptor M4
[34] = target: Muscarinic acetylcholine receptor M1 (Homo sapiens, UniProt P11229); test: Inhibition of human muscarinic receptor M1
[35] = target: 5-hydroxytryptamine receptor 7 (Homo sapiens, UniProt P34969); test: Inhibition of human 5HT7 receptor
[36] = target: Beta-2 adrenergic receptor (Homo sapiens, UniProt P07550); test: Inhibition of human adrenergic beta-2 receptor
[37] = target: Alpha-2C adrenergic receptor (Homo sapiens, UniProt P18825); test: Inhibition of human adrenergic alpha-2C receptor

CN(C)CC(=O)Nc1cc(Cl)ccc1/C=C/C(=O)N1C2CCC1CN(Cc1ccc(F)cc1)C2
IC50 [1]: 9 nM
bioavailability [2]: 77%
half-life [3]: 2.92 h
IC50 [4]: 40 nM
Cmax [5]: 407 nM
AUC [6]: 1070 ng·h/mL
IC50 [7]: 30 nM

COc1cc(/C=C/C(=O)N2CCN(Cc3ccc(F)cc3)C[C@H]2C)c(NC(C)=O)cc1Cl
bioavailability [2]: 100%
half-life [3]: 4.1 h
Cmax [5]: 396 nM
AUC [6]: 750 ng·h/mL

CC(=O)Nc1cc2ccccc2cc1/C=C/C(=O)N1CCN(Cc2ccc(F)cc2)C[C@H]1C
IC50 [1]: 13 nM
IC50 [4]: 500 nM
IC50 [7]: 80 nM

CC(=O)Nc1cc(Cl)ccc1/C=C/C(=O)N1CC2CCC(C1)N2Cc1ccc(F)cc1
IC50 [7]: 300 nM

C[C@@H]1CN(Cc2ccc(F)cc2)CCN1C(=O)COc1ccc(Cl)cc1NC(N)=O.Cl [BX 471]
bioavailability [2]: 100%
half-life [3]: 1.9 h
Cmax [5]: 400 nM
AUC [6]: 139 ng·h/mL

CC(=O)Nc1cc2ncccc2cc1/C=C/C(=O)N1CCN(Cc2ccc(F)cc2)C[C@H]1C
IC50 [1]: 20 nM
IC50 [4]: 1000 nM
IC50 [7]: 30 nM

CC(=O)Nc1cc(Cl)ccc1/C=C/C(=O)N1C[C@H]2C[C@@H]1CN2Cc1ccc(F)cc1
IC50 [7]: 1700 nM

CC(=O)Nc1cc(Cl)ccc1/C=C/C(=O)N1CCN(Cc2ccc(F)cc2)C[C@H]1C
IC50 [8]: > 10000 nM
IC50 [9]: > 1000 nM
IC50 [10]: > 100000 nM
IC50 [11]: > 1000 nM
IC50 [12]: > 1000 nM
IC50 [13]: > 10000 nM
bioavailability [2]: 95%
IC50 [14]: > 1000 nM
IC50 [15]: > 1000 nM
half-life [3]: 16.5 h
IC50 [16]: > 10000 nM
IC50 [17]: > 1000 nM
IC50 [18]: > 1000 nM
IC50 [19]: > 1000 nM
IC50 [20]: > 1000 nM
IC50 [21]: > 1000 nM
IC50 [22]: > 1000 nM
IC50 [23]: > 1000 nM
IC50 [24]: > 1000 nM
IC50 [25]: > 1000 nM
Cmax [5]: 850 nM
IC50 [26]: > 1000 nM
IC50 [27]: > 1000 nM
IC50 [28]: > 1000 nM
IC50 [29]: > 1000 nM
AUC [6]: 784 ng·h/mL
IC50 [30]: > 1000 nM
IC50 [31]: > 1000 nM
IC50 [32]: > 1000 nM
IC50 [33]: > 1000 nM
IC50 [34]: > 1000 nM
IC50 [35]: > 1000 nM
IC50 [36]: > 1000 nM
IC50 [37]: > 1000 nM

COc1cc2c(cc1Cl)NC(=O)NC2CC(=O)N1CCN(Cc2ccc(F)cc2)C[C@H]1C (stereo partly drawn)
IC50 [7]: 800 nM

CC(=O)Nc1cc(Cl)ccc1/C=C/C(=O)N1C2CCC1CN(Cc1ccc(F)cc1)C2
IC50 [7]: 200 nM

C[C@@H]1CN(Cc2ccc(F)cc2)CCN1C(=O)/C=C/c1ccc(Cl)cc1NC(N)=O
bioavailability [2]: 90%
half-life [3]: 11 h
Cmax [5]: 934 nM
AUC [6]: 487 ng·h/mL

CC(=O)Nc1cc(Cl)ccc1CCC(=O)N1CCN(Cc2ccc(F)cc2)C[C@H]1C
IC50 [7]: 360 nM

CC(=O)Nc1cc(Cl)ccc1/C=C/C(=O)N1CCCN(Cc2ccc(F)cc2)C[C@H]1C
IC50 [7]: 1600 nM

CC(=O)Nc1cc2ncccc2cc1/C=C/C(=O)N1C2CCC1CN(Cc1ccc(F)cc1)C2
IC50 [4]: 50 nM
IC50 [7]: 150 nM

COc1cc(/C=C/C(=O)N2C3CCC2CN(Cc2ccc(F)cc2)C3)c(NC(C)=O)cc1Cl
bioavailability [2]: 83%
half-life [3]: 5.1 h
IC50 [4]: 4 nM
Cmax [5]: 80 nM
AUC [6]: 158 ng·h/mL
IC50 [7]: 7 nM
